# According to ChEMBL document CHEMBL5149972, “Novel Antimalarial Tetrazoles and Amides Active against the Hemoglobin Degradation Pathway in Plasmodium falciparum” (J Med Chem, 2021):
# Active and inactive are the calls of the source. The calls are words filed in the database; no cut-off is given here.
# Assays:
# [1] = tested on: Hemozoin; assay: Inhibition of Beta-hematin assessed as bis-pyridyl-Fe(III)PPIX complex formation incubated for 5 hrs by NP40 detergent-mediated colorimetric assay
# [2] = tested on: Plasmodium falciparum; assay: Antiplasmodial activity against asexual blood stage Plasmodium falciparum 3D7 infected in human RBC assessed as parasite growth inhibition incubated for 72 hrs by SYBR Green dye based fluorescence assay; type: functional, organism-based
# Method in brief: (§1)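 Blood-stage cultures at 2% hematocrit, human O+ RBCs, RPMI 1640 + 25 mM HEPES, 0.5% Albumax-I, 23 mM bicarbonate, 92 μM hypoxanthine. Start at 0.5% parasitemia; 72 h at 37°C, 5% CO₂; freeze-thaw, then SYBR Green in saponin/Triton lysis buffer, 4 h RT dark; fluorescence ex 485/em 535 nm. 10-point curves, technical duplicates or triplicates, final 0.5% DMSO; four-parameter fit gives EC₅₀; mean ± std dev of biological replicates.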
# [3] = (§2) Cytotoxicity against human HepG2 cells assessed as reduction in cell viability incubated for 72 hrs by CellTiter-Glo assay; type: toxicity, cell-based; settings: HepG2 cells
# [4] = tested on: Plasmodium falciparum; assay: Antiplasmodial activity against Plasmodium falciparum NF54 expressing transgenic luciferase assessed as parasite kill rate at trophozoite stage incubated for 72 hrs by bioluminescence relative rate of kill (BRRoK) assay; type: functional, organism-based; settings: RBC
# [5] = tested on: Plasmodium falciparum; assay: Antiplasmodial activity against Plasmodium falciparum NF54 expressing transgenic luciferase assessed as parasite kill rate at trophozoite stage incubated for 6 hrs by bioluminescence relative rate of kill (BRRoK) assay; type: functional, organism-based; settings: RBC
# [6] = tested on: HepG2; assay: as §2; type: toxicity, cell-based; settings: hepg2, 72 h
# [7] = tested on: Plasmodium falciparum; assay: Antiplasmodial activity against drug resistant Plasmodium falciparum Dd2 infected in human RBC assessed as parasite growth inhibition incubated for 72 hrs by SYBR Green dye based fluorescence assay; type: functional, organism-based; method in brief: as §1
# [8] = Metabolic stability in human liver microsomes assessed as intrinsic clearance per mg of protein at 1 uM incubated for 60 mins presence of NADPH regenerating buffer system by LC-MS analysis; type: ADME, Microsome; settings: 1 h
# [9] = Kinetic solubility of compound in PBS at pH 2 by HPLC analysis; type: physicochemical; settings: read-out: Kinetic_solubility
# [10] = Kinetic solubility of compound in PBS at pH 6.5 by HPLC analysis; type: physicochemical; settings: read-out: Kinetic_solubility
# [11] = tested on: Plasmodium falciparum; assay: Antiplasmodial activity against Plasmodium falciparum 3D7 infected in human RBC assessed as parasite growth inhibition incubated for 48 hrs by 3H-hypoxanthine incorporation assay; type: functional, organism-based; settings: 3D7, Erythrocyte
# [12] = Plasmodium falciparum, 3D7, Erythrocyte, 72 h
# [13] = Plasmodium falciparum, Dd2, Erythrocyte, 72 h
SMILES,"EC50 [2, 12] [µM]",CC50 [6] [µM],"EC50 [7, 13] [µM]",further results
Cc1cc(Nc2ccc3ccccc3c2)n2ncnc2n1,,,,IC50 [1]: > 1000 µM
CC(=O)c1ccc(NC(=O)c2ccc(NC(=O)C3COc4ccccc4O3)cc2)cc1 (stereo unspecified),0.71,,,CC50 at 72 h [3]: > 30 µM; Activity [4]: Active; Activity [5]: Active
CCC(C(=O)Nc1cccc(Cl)c1)N1C(=O)C(C)N=C(c2ccccc2)c2ccccc21 (stereo unspecified),0.31,,,CC50 at 72 h [3]: > 30 µM; Activity [4]: Active; Activity [5]: Active
CCc1ccccc1N(C)C(=O)C(c1cncnc1)N(Cc1cccc(C(F)(F)F)c1)C1CC1 (racemic),0.24,> 25,0.57,
Cc1ncc(C(C(=O)N(C)c2ccccc2C)N(Cc2cccc(C(F)(F)F)c2)C2CC2)cn1 (racemic),7.5,> 30,7.7,
Cc1ccccc1-n1nnnc1C(c1cccnc1)N(C)Cc1cc(C(F)(F)F)ccc1F (racemic),1,,2.5,
COc1ccc(C(F)(F)F)cc1CN(C)C(c1cccnc1)c1nnnn1-c1ccccc1C (racemic),1.3,,,EC50 ([7]; rbc): 3.7 µM
Cc1ccccc1-n1nnnc1C(c1cncnc1)N(Cc1cc(F)cc(C(F)(F)F)c1)C1CC1 (racemic),0.37,,,CC50 at 72 h [3]: 36 µM; EC50 ([7]; rbc): 1.2 µM
COc1ccccc1CN(C)C(c1ccccc1)c1nnnn1-c1ccccc1C (racemic),9.7,,10,
Cc1ccccc1-n1nnnc1C(c1cccnc1)N(Cc1cc(C(F)(F)F)ccc1F)C1CC1 (racemic),0.6,,0.67,
COc1ccc(Br)cc1CN(C)C(c1ccccc1)c1nnnn1-c1ccccc1C (racemic),,> 30,5.4,EC50 ([2]; rbc): 3.5 µM; IC50 [1]: > 1000 µM
O=C(C(c1cccnc1)N(Cc1cccc(C(F)(F)F)c1)C1CC1)N1CCCCC1 (racemic),1.8,> 20,4.2,CLH [8]: 244 µL/min/mg; solubility kinetic [9]: > 100 µg/mL; solubility kinetic [10]: 25 µg/mL
Cc1ccccc1-n1nnnc1C(c1cncnc1)N(Cc1ccc(F)c(C(F)(F)F)c1)C1CC1 (racemic),0.47,,0.68,
CCCN(C(c1cncnc1)c1nnnn1-c1ccccc1C)C1(c2cccc(C(F)(F)F)c2)CC1 (racemic),0.31,,0.52,
CN(C(=O)C(c1cncnc1)N(Cc1cccc(C(F)(F)F)c1)C1CC1)c1ccccc1 (racemic),0.72,> 30,2,
COc1ccc(C(F)(F)F)cc1CN(C1CC1)C(c1cccnc1)c1nnnn1-c1ccccc1C (racemic),0.49,,0.48,CLH [8]: 154 µL/min/mg; solubility kinetic [9]: 12.5 µg/mL; solubility kinetic [10]: 1.6 µg/mL
CCCN(C(C(=O)N(C)c1ccccc1C)c1cccnc1)C1(c2cccc(C(F)(F)F)c2)CC1 (racemic),0.21,> 15,0.33,
COc1ccc(C(F)(F)F)cc1CN(C)C(c1ccccc1)c1nnnn1-c1ccccc1C (racemic),1.7,,3.7,
CN(Cc1cc(C(F)(F)F)ccc1F)C(c1cccnc1)c1nnnn1C1CCCCC1 (racemic),1.7,,2.6,
Cc1ccccc1N(C)C(=O)C(c1cccnc1)N(Cc1cccc(OC(F)(F)F)c1)C1CC1 (racemic),0.32,> 30,0.52,
Cc1ccccc1N(C)C(=O)C(c1cccnc1)N(Cc1cccc(C(F)(F)F)c1)C1CC1 (racemic),0.34,> 30,0.59,CLH [8]: 781 µL/min/mg; solubility kinetic [9]: > 100 µg/mL; solubility kinetic [10]: 6.3 µg/mL
Cc1ccccc1-n1nnnc1C(C1CC1)N(Cc1cccc(C(F)(F)F)c1)C1CC1 (racemic),4.7,,3.2,
Cc1ncccc1C(c1nnnn1C1CC1)N(C1CC1)C1(c2cccc(C(F)(F)F)c2)CC1 (racemic),14,> 30,16,

SMILES,"EC50 [2, 12] [µM]",CC50 [6] [µM],"EC50 [7, 13] [µM]",further results
FC(F)(F)c1cccc(CN(C2CC2)C(c2cccnc2)c2nnnn2C2CC2)c1 (racemic),1.5,,3,
Cc1ccccc1N(C)C(=O)C(c1cccnc1)N(Cc1cccc(SC(F)(F)F)c1)C1CC1 (racemic),0.31,> 30,0.39,
CCCN(C(c1cccnc1)c1nnnn1-c1ccccc1C)C1(c2cccc(C(F)(F)F)c2)CC1 (racemic),0.23,10,0.41,
Cc1ccccc1N(C)C(=O)C(c1cncnc1)N(Cc1cccc(OC(F)(F)F)c1)C1CC1 (racemic),0.24,> 30,0.59,
Cc1ccccc1-n1nnnc1C(c1cncnc1)N(Cc1cccc(C(F)(F)F)c1F)C1CC1 (racemic),0.47,,0.71,
Cc1ccccc1N(C)C(=O)C(c1cncnc1)N(Cc1cccc(C(F)(F)F)c1)C1CC1 (racemic),0.4,> 30,0.79,CLH [8]: 531 µL/min/mg; solubility kinetic [9]: 11 µg/mL; solubility kinetic [10]: > 45 µg/mL
Cc1ccccc1N(C)C(=O)C(c1cncnc1)N(Cc1cccc(SC(F)(F)F)c1)C1CC1 (racemic),0.26,> 30,1,
CCc1ccccc1N(C)C(=O)C(c1cccnc1)N(Cc1cccc(C(F)(F)F)c1)C1CC1 (racemic),0.19,> 20,0.48,
"COc1ccc(C(F)(F)F)cc1CN(C)C(c1cccnc1)c1nnnn1-c1ccccc1C (single isomer, unassigned; (+))",,,,EC50 ([2]; rbc): 1.5 µM; EC50 ([7]; rbc): 2.5 µM
"Cc1ccccc1-n1nnnc1C(c1cncnc1)N(Cc1cc(F)cc(C(F)(F)F)c1)C1CC1 (single isomer, unassigned; (+))",,,,EC50 ([2]; rbc): 0.35 µM; EC50 ([7]; rbc): 2.5 µM
"COc1ccc(Br)cc1CN(C)C(c1ccccc1)c1nnnn1-c1ccccc1C (single isomer, unassigned; (+))",,,,EC50 ([2]; rbc): 1.5 µM; EC50 ([7]; rbc): 3 µM
"COc1ccc(C(F)(F)F)cc1CN(C)C(c1cccnc1)c1nnnn1-c1ccccc1C (single isomer, unassigned; (-))",,,,EC50 ([7]; rbc): 1.7 µM
"Cc1ccccc1-n1nnnc1C(c1cncnc1)N(Cc1cc(F)cc(C(F)(F)F)c1)C1CC1 (single isomer, unassigned; (-))",,> 30,,EC50 ([2]; rbc): 0.42 µM; EC50 ([7]; rbc): 2.6 µM
"COc1ccc(Br)cc1CN(C)C(c1ccccc1)c1nnnn1-c1ccccc1C (single isomer, unassigned; (-))",,,,EC50 ([2]; rbc): 4.4 µM; EC50 ([7]; rbc): 4 µM
"O[C@@H](c1cc(C(F)(F)F)nc2c(C(F)(F)F)cccc12)[C@H]1CCCCN1 [(S,R)-MEFLOQUINE]",,,,IC50 [1]: 60 µM
CCN(CC)Cc1cc(Nc2ccnc3cc(Cl)ccc23)ccc1O [AMODIAQUINE],,,,IC50 [1]: 8.6 µM
C[C@@H]1CC[C@H]2[C@@H](C)C(=O)O[C@@H]3O[C@@]4(C)CC[C@@H]1[C@]32OO4 [ARTEMISININ],0.013,,,CC50 at 72 h [3]: > 30 µM; Activity [4]: Active; Activity [5]: Active; EC50 [11]: 0.03 µM
C[C@H]1[C@H](OC(=O)CCC(=O)O)O[C@@H]2O[C@@]3(C)CC[C@H]4[C@H](C)CC[C@@H]1[C@@]24OO3 [ARTESUNATE],,,,IC50 [1]: > 1000 µM
O=C1C(O)=C([C@H]2CC[C@H](c3ccc(Cl)cc3)CC2)C(=O)c2ccccc21 [ATOVAQUONE],0.0013,,,CC50 at 72 h [3]: > 30 µM; Activity [4]: Active; Activity [5]: Active; EC50 [11]: 0.001 µM
C[C@H]1c2cccc(O)c2C(=O)C2=C(O)[C@]3(O)C(=O)C(C(N)=O)=C(O)[C@@H](N(C)C)[C@@H]3[C@@H](O)[C@@H]21 [DOXYCYCLINE],,,,IC50 [1]: > 1000 µM
Cc1cc(Nc2ccc(S(F)(F)(F)(F)F)cc2)n2nc(C(C)(F)F)nc2n1 [DSM-265],0.005,,,CC50 at 72 h [3]: > 30 µM; Activity [4]: Active; Activity [5]: Active
COc1ccc2nc3cc(Cl)ccc3c(Nc3cc(CN4CCCC4)c(O)c(CN4CCCC4)c3)c2n1 [PYRONARIDINE],,,,IC50 [1]: 2.2 µM
COc1ncnc(NS(=O)(=O)c2ccc(N)cc2)c1OC [SULFADOXINE],,,,IC50 [1]: > 1000 µM
